Data reported in ChEMBL document CHEMBL4627349, “Synthesis and evaluation of the performance of a small molecule library based on diverse tropane-related scaffolds” (Bioorg Med Chem, 2020).
Active and inactive are the calls of the source.

How the values were obtained:
[1] = test system: Plasmodium falciparum; test: Antiplasmodial activity against chloroquine-sensitive Plasmodium falciparum NF54 by lactate dehydrogenase assay; format: functional, organism-based
Summary of the method: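 Dose-response format against chloroquine-susceptible NF54 parasites, with lactate dehydrogenase activity as the parasite-viability marker.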

[2] = Inhibition of Hedgehog signaling pathway in mouse C3H10T1/2 cells assessed as reduction in osteoblast differentiation measured after 96 hrs by alkaline phosphatase CDP-star substrate based luminescence assay; format: cell-based; settings: C3H 10T1/2, 96 h
[3] = test system: C3H 10T1/2; test: Inhibition of Hedgehog signaling pathway in mouse C3H10T1/2 cells assessed as reduction in osteoblast differentiation at 10 uM measured after 96 hrs by alkaline phosphatase CDP-star substrate based luminescence assay relative to control; format: cell-based
Summary of the method: (§1)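 Single-concentration primary screen at 10 µM in an osteoblast differentiation assay for Hedgehog signalling inhibition, with cell viability monitored alongside. Hits were defined as at least 50% inhibition of signalling with <20% impact on cell viability.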

[4] = Cytotoxicity against mouse C3H10T1/2 cells assessed as effect on cell viability at 10 uM relative to control; format: cell-based, C3H 10T1/2; settings: read-out: Activity; summary of the method: as §1

SMILES | IC50 [1] [µM] | Activity [1] | other results
CN1C2CC(S(C)(=O)=O)C1C1CN(c3ccccn3)CC1C2O (centres undefined) | 5.4 | – | –
CN1C2CC(S(C)(=O)=O)C1Cc1cccnc12 (centres undefined) | – | Active | –
CS(=O)(=O)C1CC2c3c(c4ccccc4n3S(C)(=O)=O)CC1N2Cc1ccccc1 (centres undefined) | – | – | EC50 [2]: 4.4 µM; inhibition [3]: > 50%; viability at 10 µM [4]: < 20%
CN(Cc1ccc(OC(F)(F)F)cc1)C1CCC2C(S(C)(=O)=O)CC1N2C (centres undefined) | 5.7 | – | –
CS(=O)(=O)C1CC2c3c(c4ccccc4n3CC#N)CC1N2Cc1ccccc1 (centres undefined) | – | – | EC50 [2]: 4.2 µM; inhibition [3]: > 50%; viability at 10 µM [4]: < 20%
CS(=O)(=O)C1CC2c3ncccc3CC1N2Cc1ccccc1 (centres undefined) | – | Active | –
CN1C2CC(S(C)(=O)=O)C1C(c1ccc(F)cc1)CC2OCc1ccc(C#N)cc1 (centres undefined) | 5.5 | – | –
CN1C2CC(S(C)(=O)=O)C1Cc1c(-c3ccccc3)ccnc12 (centres undefined) | – | Active | –
CS(=O)(=O)C1CC2C(=O)c3n[nH]c(C(=O)O)c3C1N2Cc1ccccc1 (centres undefined) | 5.4 | – | –
CN1C2CC(S(=O)(=O)N(C)C)C1Cc1cccnc12 (centres undefined) | – | Active | –
